Reference: ChEMBL document CHEMBL1212757, “A single mutation in enzyme I of the sugar phosphotransferase system confers penicillin tolerance to Streptococcus gordonii” (2010)
Converted amounts (≈) assume the structure as drawn. The source made the active and inactive calls. No cut-off for these calls is given here.

Tests used:
Streptococcus gordonii [1] = experiment: (§1) Antimicrobial activity against erythromycin- and streptomycin-resistant Streptococcus gordonii Tol1 harboring R483P mutation in ptsI infected in Wistar rat assessed as protection against bacterial infection at 300000 U/kg, sc administered 16 hrs after infection every 12 hrs for 2 days measured within 3 days post last dose; type: functional, organism-based
Streptococcus gordonii [2] = experiment: Antimicrobial activity against wild type streptomycin-susceptible Streptococcus gordonii assessed as decrease in [14C]glucose uptake at 2 ug/ml after 60 mins by liquid scintillation counting; type: functional, organism-based
Method in brief: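 Cells were grown in BHI to OD550 of about 0.3, then exposed to penicillin at 2 μg/ml for 20, 40 or 60 min. They were washed in PBS-5 mM MgCl2, concentrated, and preincubated for 10 min at 35°C. Uptake was started with 20 mM stock [14C]glucose (600 dpm/nmol). Timed aliquots went into cold stop buffer, were filtered on glass fiber, and were counted by scintillation. A 4°C high-dilution sample corrected for nonspecific binding.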

Streptococcus gordonii [3] = experiment: Antimicrobial activity against wild type streptomycin-susceptible Streptococcus gordonii assessed as bacterial count at 2 ug/ml after 24 hrs by macrodilution method; type: functional
Method in brief: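 Time-kill assay: exponentially growing cultures in BHI broth at 37°C without aeration. Penicillin G was added at 2 μg/ml when OD600 reached 0.2 (about 1 × 10^8 CFU/ml). Viable counts were taken on agar plates, and the result is the loss of log10 CFU/ml after 24 h of exposure.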

Streptococcus gordonii [4] = experiment: (§2) Antimicrobial activity against wild type streptomycin-susceptible Streptococcus gordonii infected in Wistar rat assessed as decrease in bacterial infection at 300000 U/kg, sc administered 16 hrs after infection every 12 hrs for 2 days measured within 3 days post last dose; type: functional, organism-based
Method in brief: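 Female Wistar rats carried sterile aortic vegetations. After 24 h they were challenged i.v. with 10^7 CFU of exponential-phase streptococci in 0.5 ml saline. From 16 h post-inoculation, procaine penicillin 300,000 U/kg was given s.c. every 12 h for 2 days. Untreated controls were killed at therapy onset, and treated rats 12 h after the trough of the last dose. Vegetations were weighed and plated for CFU.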

Streptococcus gordonii [5] = experiment: Antimicrobial activity against wild type streptomycin-susceptible Streptococcus gordonii harboring P483R mutation in ptsI assessed as bacterial count at 2 ug/ml after 24 hrs by macrodilution technique
Streptococcus gordonii [6] = experiment: as §1, with “[…]” for “erythromycin-”, “Tol1” for “R483P”, “mutation” for “mutation in ptsI”; type: functional, organism-based
Streptococcus gordonii [7] = experiment: Antimicrobial activity against wild type streptomycin-susceptible Streptococcus gordonii after 24 hrs by macrodilution method; type: functional
Method in brief: (§3)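 MIC by standard broth macrodilution; streptococci grown at 37°C in BHI broth without aeration.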

Streptococcus gordonii [8] = experiment: Antimicrobial activity against wild type streptomycin-susceptible Streptococcus gordonii harboring […] mutation in ptsI assessed as decrease in [14C]glucose uptake at 2 ug/ml after 60 mins by liquid scintillation counting; type: functional, organism-based
Method in brief: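 Cells grown in BHI to OD550 ca 0.3, exposed to 2 μg/ml penicillin for 20, 40 or 60 min, washed in PBS-5 mM MgCl2, preincubated 10 min at 35°C; uptake started with [14C]glucose (600 dpm/nmol), aliquots diluted in cold stopping buffer, filtered on glass fibre, counted by liquid scintillation; 4°C high-dilution adsorption control.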

Streptococcus gordonii [9] = experiment: as §2, with “gordonii harboring […] mutation in ptsI” for “gordonii”; type: functional, organism-based
Streptococcus gordonii [10] = experiment: Antimicrobial activity against erythromycin- and streptomycin-resistant Streptococcus gordonii Tol1 harboring R483P mutation in ptsI assessed as bacterial count at 2 ug/ml after 24 hrs by macrodilution technique; type: functional
Streptococcus gordonii [11] = experiment: Antimicrobial activity against […] and streptomycin-resistant Streptococcus gordonii Tol1 harboring Tol1 mutation in ptsI assessed as bacterial count at 2 ug/ml after 24 hrs by macrodilution assay; type: functional
Streptococcus gordonii [12] = experiment: Antimicrobial activity against […] and streptomycin-resistant Streptococcus gordonii Tol1 harboring Tol1 mutation in ptsI after 24 hrs by macrodilution assay; type: functional; settings: Tol1, 24 h; method in brief: as §3

SMILES | Activity (Streptococcus gordonii [1]) | inhibition (Streptococcus gordonii [2]) | Activity (Streptococcus gordonii [3]) | inhibition (Streptococcus gordonii [4]) | Activity (Streptococcus gordonii [5]) | inhibition (Streptococcus gordonii [6]) | MIC (Streptococcus gordonii [7]) | inhibition (Streptococcus gordonii [8]) | inhibition (Streptococcus gordonii [9]) | Activity (Streptococcus gordonii [10]) | Activity (Streptococcus gordonii [11]) | MIC (Streptococcus gordonii [12])
CC1(C)S[C@@H]2[C@H](NC(=O)Cc3ccccc3)C(=O)N2[C@H]1C(=O)O [PENICILLIN G] | Active | Active | 4.5 log10CFU/ml | Active | 0.7 log10CFU/ml | inactive | 8 ng/mL (≈ 0.0239 µM) | Active | inactive | 3.9 log10CFU/ml | 0.6 log10CFU/ml | 8 ng/mL (≈ 0.0239 µM)
C[C@@H](O)[C@H]1C(=O)N2C(C(=O)O)=C(SCCNC=N)C[C@H]12 [IMIPENEM ANHYDROUS] |  |  | 6.1 log10CFU/ml |  | 2.1 log10CFU/ml |  | 4 ng/mL (≈ 0.0134 µM) |  |  | 5.3 log10CFU/ml | 2 log10CFU/ml | 4 ng/mL (≈ 0.0134 µM)
